Reference: paper PMC7574157 (Investigational new drugs, 2016)

Key:
[1] = system: patients; conditions: cited from earlier work
[2] = system: patients; conditions: cited from earlier work; remark: listed apart in the source
[3] = Population PK analysis; type: in vivo, human
Outline: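 Oral dosing; patients fasted 1 h before and 2 h after. Sparse plasma samples were taken pre-dose and 1–3 h post-dose on days 29, 43 and 99, with richer sampling on the intermittent schedule. Two-compartment model with first-order absorption and elimination, fitted by first-order conditional estimation with interaction. It estimated clearance, intercompartment clearance, central/peripheral volumes, absorption rate, inter-subject variability and residual error, and explored covariates.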

[4] = GSK458 as mono-therapy, estimate (SD)

| SMILES | Most frequently reported treatment-related toxicities, single agent [1] | Plasma half-life ([1]; no reference given) | Recommended phase II dose (RP2D), single agent ([1]; once daily) | Most frequently reported treatment-related adverse events, single agent [2] | Maximum tolerated dose (MTD), single agent ([2]; once daily) | Clearance, CL/F [3, 4] | Volume of central compartment Vc/F [3, 4] | Volume of peripheral compartment Vp/F [3, 4] | Vd ([3]; human, in vivo, oral) | clearance ([3]; human, in vivo, oral) | PK of GSK458 alone versus in combination with trametinib (post hoc estimates) ([3]; in vivo) | Inter-compartment clearance ([3]; population PK model of GSK458) | Inter-individual variability on central volume ([3]; population PK model of GSK458) | Inter-individual variability on clearance ([3]; population PK model of GSK458) | Peripheral volume of distribution ([3]; population PK model of GSK458) |
| --- | --- | --- | --- | --- | --- | --- | --- | --- | --- | --- | --- | --- | --- | --- | --- |
| CC(=O)Nc1cccc(-n2c(=O)n(C3CC3)c(=O)c3c(Nc4ccc(I)cc4F)n(C)c(=O)c(C)c32)c1 [trametinib] | rash or acneiform dermatitis, diarrhea, fatigue, nausea, and vomiting | five days | 2 mg |  |  |  |  |  |  |  |  |  |  |  |  |
| COc1ncc(-c2ccc3nccc(-c4ccnnc4)c3c2)cc1NS(=O)(=O)c1ccc(F)cc1F [GSK458] |  |  |  | diarrhea, fatigue, nausea, decreased appetite, vomiting, and hyerpglycemia | 2.5 mg | 3.88 (1.9) L/h | 17.81 (17.4) L | 54.67 (48.7) L | 8.95 L | 54.2 mL/min | No significant difference was observed | 2.71 L/h | ~97% | approximately 53% | 38.4 L |
